# Several values for one entry are separate records, joined by “and”; a condition that tells them apart may be missing. Identical values can stand only once. Like-named read-outs stand apart in the source and are kept apart here.
# Assays:
# Cyclic voltammetry = assay type: physicochemical; conditions: for Dred (CV): 1 mM; for Dox (CV): oxidized species
# In short: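 Three-electrode cell: 3 mm glassy carbon working electrode (0.0707 cm2), Ag/AgCl in 3 M KCl reference, Pt wire counter. Electrode polished with 0.05 μm alumina and rinsed with water and methanol. Nitroxide starts at 1 mM; hydrotrope electrolytes readjusted to pH 7.0 (HCl) or, for the disulfonate, to about 0 (H2SO4). Triplicate CVs at 0.001–1 V/s, three cycles per rate.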
# [1] = Electrochemical impedance spectroscopy; assay type: physicochemical
# In short: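 Glassy carbon rotating disk (5 mm; 0.196 cm2) with Ag/AgCl reference and Pt wire counter; polished as for CV. Solutions hold 1 mM reduced radical plus 1 mM oxidised form, made by bulk electrolysis at 0.75 V vs Ag/AgCl for 5–10 h. Run at open-circuit potential, 2500 rpm, 10 mV amplitude, 0.5–100000 Hz. Rct comes from a Nyquist fit, then j0, then k0 assuming α = 0.5.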
# [2] = Hydraulic radius calculated with the Stokes-Einstein equation; assay type: physicochemical; conditions: from Dred CV, 298K
# In short: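 Stokes–Einstein estimate that uses Dred from the CV fits, the measured solution viscosity and T = 298 K. Viscosities come from a concentric-cylinder rotational rheometer (KCl-based solutions) or a calibrated Ubbelohde glass viscometer (1 M H2SO4 and 15 wt % proline).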
# [3] = Linear sweep voltammetry with rotating disk electrode; assay type: physicochemical; conditions: for Dox (LSV): oxidized species
# [4] = cited from earlier work; for Dred, previously reported: aqueous solution
# [5] = cited from earlier work
# [6] = for 3,4-dimethylbenzenesulfonate; cited from earlier work
# [7] = Viscosity measurements of hydrotrope solutions; assay type: physicochemical; conditions: 20 wt % hydrotrope in 1 M KCl, rotational rheometer
# In short: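 Rotational rheometer with concentric cylinder geometry over shear rates of 10 to 100/s. Solutions tested: 1 M KCl, 20 wt % NaXS and 20 wt % NapTS.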
compound,measurement,setting,value
"CC1(C)CC(O)CC(C)(C)N1[O] [4-OH-TEMPO, 4-OH-TEMPO free radical]",formal reduction potential E0',"Cyclic voltammetry; 1 M KCl, no hydrotrope",0.59 ± 0.00 V vs Ag/AgCl and 0.59 V vs Ag/AgCl
same,Dred (CV),"Cyclic voltammetry; 1 M KCl, no hydrotrope",7.00 ± 0.24 × 10^–6 cm^2/s
same,standard rate constant k0 (CV),"Cyclic voltammetry; 1 M KCl, no hydrotrope, glassy carbon electrode",0.35 ± 0.14 cm/s
same,standard rate constant k0 (CV),Cyclic voltammetry; 20 wt % NaXS in 1 M KCl,0.48 ± 0.19 cm/s
same,Dred (CV),Cyclic voltammetry; 20 wt % NaXS in 1 M KCl,3.33 ± 0.04 × 10^–6 cm^2/s
same,formal reduction potential E0',"Cyclic voltammetry; 20 wt % NaXS in 1 M KCl, vs Ag/AgCl",0.59 ± 0.01 V
same,standard rate constant k0 (CV),Cyclic voltammetry; 20 wt % NapTS in 1 M KCl,0.95 ± 0.07 cm/s
same,Dred (CV),Cyclic voltammetry; 20 wt % NapTS in 1 M KCl,4.27 ± 0.14 × 10^–6 cm^2/s
same,formal reduction potential E0',"Cyclic voltammetry; 20 wt % NapTS in 1 M KCl, vs Ag/AgCl",0.59 ± 0.00 V
same,standard rate constant k0 (CV),Cyclic voltammetry; 20 wt % urea in 1 M KCl,0.78 ± 0.16 cm/s
same,Dred (CV),Cyclic voltammetry; 20 wt % urea in 1 M KCl,5.90 ± 0.07 × 10^–6 cm^2/s
same,formal reduction potential E0',"Cyclic voltammetry; 20 wt % urea in 1 M KCl, vs Ag/AgCl",0.59 ± 0.00 V
same,Dox (CV),"Cyclic voltammetry; 1 M KCl, no hydrotrope",6.82 ± 0.32 × 10^–6 cm^2/s
same,Dox (CV),Cyclic voltammetry; 20 wt % NaXS in 1 M KCl,3.50 ± 0.11 × 10^–6 cm^2/s
same,Dox (CV),Cyclic voltammetry; 20 wt % NapTS in 1 M KCl,4.92 ± 0.15 × 10^–6 cm^2/s
same,Dox (CV),Cyclic voltammetry; 20 wt % urea in 1 M KCl,5.55 ± 0.12 × 10^–6 cm^2/s
same,standard rate constant k0 (EIS),"[1]; 1 M KCl, no hydrotrope",0.08 ± 0.00 cm/s
same,standard rate constant k0 (EIS),[1]; 20 wt % NaXS in 1 M KCl,0.29 ± 0.11 cm/s
same,standard rate constant k0 (EIS),[1]; 20 wt % NapTS in 1 M KCl,0.12 ± 0.01 cm/s
same,hydraulic radius,[2]; 20 wt % NaXS,3.7 Å
same,hydraulic radius,[2]; 20 wt % NapTS,2.7 Å
same,hydraulic radius,[2]; no hydrotrope (1 M KCl),3.3 Å
same,Dred (LSV),"[3]; 1 M KCl, no hydrotrope",10.53 × 10^–6 cm^2/s
same,standard rate constant k0 (LSV),"[3]; 1 M KCl, no hydrotrope",0.09 ± 0.07 cm/s
same,Dred (LSV),[3]; 20 wt % NaXS in 1 M KCl,6.63 × 10^–6 cm^2/s
same,standard rate constant k0 (LSV),[3]; 20 wt % NaXS in 1 M KCl,0.12 ± 0.11 cm/s
same,Dred (LSV),[3]; 20 wt % NapTS in 1 M KCl,8.53 × 10^–6 cm^2/s
same,standard rate constant k0 (LSV),[3]; 20 wt % NapTS in 1 M KCl,0.32 ± 0.33 cm/s
same,Dox (LSV),"[3]; 1 M KCl, no hydrotrope",6.03 × 10^–6 cm^2/s
same,Dox (LSV),[3]; 20 wt % NaXS in 1 M KCl,3.76 × 10^–6 cm^2/s
same,Dox (LSV),[3]; 20 wt % NapTS in 1 M KCl,4.40 × 10^–6 cm^2/s
same,"Dred, previously reported",[4]; ref 11,29.5 × 10^–6 cm^2/s
same,"Dred, previously reported",[4]; ref 42,7.7 × 10^–6 cm^2/s
same,formal reduction potential E0',[4]; circumneutral pH,0.59 V vs Ag/AgCl
"Cc1cc2nc3c(=O)[nH]c(=O)nc-3n(C[C@H](O)[C@H](O)[C@H](O)COP(=O)(O)O)c2cc1C [FMN, riboflavin-5′-monophosphate]",aqueous solubility,"[5]; 1.0 M KOH, no hydrotrope",100 mM
"Oc1ccc(O)cc1 [hydroquinone, benzene-1,4-diol, reference compound]",solubility,"[5]; deionized water, 4.0 M urea",1500 mM
sodium xylenesulfonate [NaXS],pKA,[6],10.36
same,viscosity of solution,[7],1.8 × 10^–3 Pa·s

# Source: article PMC8600646 (ACS Omega, 2021)
